# Where two headings read alike, the source gives them in different places.
# Legend:
# Plasma pharmacokinetics = assay type: in vivo, human; settings: for half-life / k el / AUC(0-t) / Cmax / concentration at 15 day / MRT: human, plasma, 10 mg; for Cmax: C max; for concentration at 15 day: Css; for Css, max, Mean ± SD: C1D15, 10 mg p.o.
# Summary of the method: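 Test compound was given at 10 mg orally, either continuously daily or 3 weeks on/1 week off. Plasma PK was sampled on cycle 1 day 1 after a single dose for Tmax, Cmax, AUC0-24h, AUC0-t, AUC0-∞, λz, t1/2, CL/F, Vz/F, %AUCex and MRT. After multiple doses, steady-state parameters were Css max/min/avg, Tss,max, AUCss, CLss/F, Vss/F, %Fluctuation and accumulation ratios. […]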
# [1] = test system: patients with advanced solid tumors; settings: cited from earlier work
# FGFR = settings: AL3810 compared with sorafenib; cited from earlier work
# [2] = oral, GeoMean(%CVb), single dose, C1D1, continuous arm (n = 5)
# [3] = oral, GeoMean(%CVb), single dose, C1D1, intermittent arm (n = 4)
# [4] = multiple dose, C1D15, continuous arm (n=5)
# [5] = multiple dose, C1D15, intermittent arm (n=4)
# [6] = single dose, C1D1, continuous arm (n = 5)
# [7] = single dose, C1D1, intermittent arm (n = 4)
smiles,measurement,setting,value
CNC(=O)c1cccc2cc(Oc3ccnc4cc(OCC5(N)CC5)c(OC)cc34)ccc12 [Lucitanib],half-life,"Plasma pharmacokinetics; t 1/2, GeoMean(%CVb), single dose, C1D1, continuous arm (n = 5)",21.9 h
same,half-life,"Plasma pharmacokinetics; t 1/2, GeoMean(%CVb), single dose, C1D1, intermittent arm (n = 4)",22.1 h
same,half-life,"Plasma pharmacokinetics; t 1/2, Mean ± SD, single dose, C1D1, continuous arm (n = 5)",23.8 ± 11.8 h
same,half-life,"Plasma pharmacokinetics; t 1/2, Mean ± SD, single dose, C1D1, intermittent arm (n = 4)",24.8 ± 15.5 h
same,k el,"Plasma pharmacokinetics; λ z, GeoMean(%CVb), single dose, C1D1, continuous arm (n = 5)",8.33e-06 s⁻¹
same,k el,"Plasma pharmacokinetics; λ z, GeoMean(%CVb), single dose, C1D1, intermittent arm (n = 4)",8.33e-06 s⁻¹
same,k el,"Plasma pharmacokinetics; λ z, Mean ± SD, single dose, C1D1, continuous arm (n = 5)",8.33e-06 s⁻¹
same,k el,"Plasma pharmacokinetics; λ z, Mean ± SD, single dose, C1D1, intermittent arm (n = 4)",8.33e-06 s⁻¹
same,k el,"Plasma pharmacokinetics; λz, Mean ± SD, multiple dose, C1D15, continuous arm (n=5)",5.56e-06 s⁻¹
same,k el,"Plasma pharmacokinetics; λz, Mean ± SD, multiple dose, C1D15, intermittent arm (n=4)",5.56e-06 s⁻¹
same,AUC(0-t),"Plasma pharmacokinetics; oral, AUC0-24h, GeoMean(%CVb), single dose, C1D1, continuous arm (n = 5)",2410 ng·h/mL
same,AUC(0-t),"Plasma pharmacokinetics; oral, AUC0-24h, GeoMean(%CVb), single dose, C1D1, intermittent arm (n = 4)",2770 ng·h/mL
same,AUC(0-t),"Plasma pharmacokinetics; oral, AUC0-24h, Mean ± SD, single dose, C1D1, continuous arm (n = 5)",2560 ± 858 ng·h/mL
same,AUC(0-t),"Plasma pharmacokinetics; oral, AUC0-24h, Mean ± SD, single dose, C1D1, intermittent arm (n = 4)",3110 ± 1890 ng·h/mL
same,AUC(0-t),"Plasma pharmacokinetics; oral, AUC0-t, Mean ± SD, single dose, C1D1, continuous arm (n = 5)",2510 ± 834 ng·h/mL
same,AUC(0-t),"Plasma pharmacokinetics; oral, AUC0-t, Mean ± SD, single dose, C1D1, intermittent arm (n = 4)",3030 ± 1750 ng·h/mL
same,Cmax,Plasma pharmacokinetics; [2],261 ng/mL
same,Cmax,Plasma pharmacokinetics; [3],228 ng/mL
same,concentration at 15 day,"Plasma pharmacokinetics; oral, avg, GeoMean(%CVb), multiple dose, C1D15, continuous arm (n=5)",257 ng/mL
same,concentration at 15 day,"Plasma pharmacokinetics; oral, avg, GeoMean(%CVb), multiple dose, C1D15, intermittent arm (n=4)",382 ng/mL
same,concentration at 15 day,"Plasma pharmacokinetics; oral, avg, Mean ± SD, multiple dose, C1D15, continuous arm (n=5)",278 ± 110 ng/mL
same,concentration at 15 day,"Plasma pharmacokinetics; oral, avg, Mean ± SD, multiple dose, C1D15, intermittent arm (n=4)",403 ± 155 ng/mL
same,concentration at 15 day,"Plasma pharmacokinetics; oral, min, GeoMean(%CVb), multiple dose, C1D15, continuous arm (n=5)",176 ng/mL
same,concentration at 15 day,"Plasma pharmacokinetics; oral, min, GeoMean(%CVb), multiple dose, C1D15, intermittent arm (n=4)",284 ng/mL
same,concentration at 15 day,"Plasma pharmacokinetics; oral, min, Mean ± SD, multiple dose, C1D15, continuous arm (n=5)",203 ± 93.5 ng/mL
same,concentration at 15 day,"Plasma pharmacokinetics; oral, min, Mean ± SD, multiple dose, C1D15, intermittent arm (n=4)",303 ± 118 ng/mL
same,MRT,Plasma pharmacokinetics; [2],32.2 h
same,MRT,Plasma pharmacokinetics; [3],32.6 h
same,MRT,"Plasma pharmacokinetics; oral, Mean ± SD, single dose, C1D1, continuous arm (n = 5)",34.2 ± 14.3 h
same,MRT,"Plasma pharmacokinetics; oral, Mean ± SD, single dose, C1D1, intermittent arm (n = 4)",36.3 ± 21.6 h
same,k el,"Plasma pharmacokinetics; oral, λz, GeoMean(%CVb), multiple dose, C1D15, continuous arm (n=5)",2.78e-06 s⁻¹
same,k el,"Plasma pharmacokinetics; oral, λz, GeoMean(%CVb), multiple dose, C1D15, intermittent arm (n=4)",5.56e-06 s⁻¹
same,"Css, max, Mean ± SD","Plasma pharmacokinetics; multiple dose, continuous arm (n=5)",482.80 ± 271.81 ng/mL
same,"Css, max, Mean ± SD","Plasma pharmacokinetics; multiple dose, intermittent arm (n=4)",608.50 ± 169.48 ng/mL
same,"%Fluctuation, GeoMean(%CVb)",Plasma pharmacokinetics; [4],90.75(63.71) %
same,"%Fluctuation, Mean ± SD",Plasma pharmacokinetics; [4],104.26 ± 61.47%
same,"CLss/F, GeoMean(%CVb)",Plasma pharmacokinetics; [4],1.62(49.01) L/hour
same,"CLss/F, Mean ± SD",Plasma pharmacokinetics; [4],1.78 ± 0.93 L/h
same,"Css, max, GeoMean(%CVb)",Plasma pharmacokinetics; [4],435.78(50.87) ng/mL
same,"R ac, AUC (accumulation ratio based on AUC), Mean ± SD",Plasma pharmacokinetics; [4],2.62 ± 0.55
same,"R ac, Cmax (accumulation ratio based on Cmax), Mean ± SD",Plasma pharmacokinetics; [4],1.98 ± 1.20
same,"Tss, max, Median",Plasma pharmacokinetics; [4],2.97 h
same,"%Fluctuation, GeoMean(%CVb)",Plasma pharmacokinetics; [5],79.03(27.10) %
same,"%Fluctuation, Mean ± SD",Plasma pharmacokinetics; [5],81.15 ± 21.54%
same,"CLss/F, GeoMean(%CVb)",Plasma pharmacokinetics; [5],1.09(40.16) L/hour
same,"CLss/F, Mean ± SD",Plasma pharmacokinetics; [5],1.15 ± 0.45 L/h
same,"Css, max, GeoMean(%CVb)",Plasma pharmacokinetics; [5],590.42(29.26) ng/mL
same,"R ac, AUC (accumulation ratio based on AUC), Mean ± SD",Plasma pharmacokinetics; [5],3.38 ± 0.84
same,"R ac, Cmax (accumulation ratio based on Cmax), Mean ± SD",Plasma pharmacokinetics; [5],2.67 ± 0.69
same,"Tss, max, Median",Plasma pharmacokinetics; [5],1.98 h
same,"%AUCex, GeoMean(%CVb)",Plasma pharmacokinetics; [6],47.22(22.24) %
same,"%AUCex, Mean ± SD",Plasma pharmacokinetics; [6],48.16 ± 10.87%
same,"CL/F, GeoMean(%CVb)",Plasma pharmacokinetics; [6],2.15(57.72) L/hour
same,"CL/F, Mean ± SD",Plasma pharmacokinetics; [6],2.44 ± 1.5048 L/h
same,"%AUCex, GeoMean(%CVb)",Plasma pharmacokinetics; [7],46.33(29.69) %
same,"%AUCex, Mean ± SD",Plasma pharmacokinetics; [7],47.96 ± 15.75%
same,"CL/F, GeoMean(%CVb)",Plasma pharmacokinetics; [7],1.83(105.30) L/hour
same,"CL/F, Mean ± SD",Plasma pharmacokinetics; [7],2.24 ± 1.21 L/h
same,"exposure (Cmax, AUC0-24h) at steady state relative to day 1","Plasma pharmacokinetics; steady state vs day 1, 10 mg p.o.",two to three times
same,tolerability of continuous dosing,"[1]; continuous 15 mg daily dose, arterial hypertension",unsustainable beyond three cycles
same,partial response / ORR,[1]; patients with FGF-aberrant (FGFR1- or FGF3/4/19-amplified) breast cancer,50%
same,median PFS,[1]; patients with FGF-aberrant breast cancer,40.4 weeks
same,median PFS,[1]; patients with angiogenesis-sensitive disease,25 weeks
same,potency against FGFR,FGFR,more potent
